Source: ChEMBL document CHEMBL1933017, “Synthesis and biological evaluation of some thiazolidinones as antimicrobial agents” (2012)
≈ marks a conversion by molar mass, not a printed value.

What was measured:
Candida albicans [1] = test: Antifungal activity against Candida albicans after 48 hrs by agar streak dilution method; format: functional
Procedure, shortened: (§1)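 Fungal MIC by agar streak dilution on Sabouraud dextrose agar, poured 4–5 mm deep. Compound from a DMSO stock (100 μg/mL) was incorporated at serial concentrations of 3.12–100 µg/mL. Plates were inoculated with about 10⁵ CFU/mL of suspension and incubated at (37 ± 1) °C for 48 h. Each value is the mean of three independent experiments.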

Escherichia coli [2] = test: Antibacterial activity against Escherichia coli after 24 hrs by agar streak dilution method; format: functional
Procedure, shortened: (§2)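 MIC by agar streak dilution. Graded amounts of DMSO stock (100 μg/mL) were mixed into molten sterile nutrient agar and poured 4–5 mm deep. Serial concentrations spanned 3.12–100 µg/mL. Plates were inoculated with about 10⁵ CFU/mL of bacterial suspension and incubated at (37 ± 1) °C for 24 h. Each value is the mean of three independent experiments.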

Bacillus cereus [3] = test: Antibacterial activity against Bacillus cereus after 24 hrs by agar streak dilution method; format: functional; procedure, shortened: as §2
Aspergillus clavatus [4] = test: Antifungal activity against Aspergillus clavatus after 48 hrs by agar streak dilution method; format: functional; procedure, shortened: as §1
Salmonella typhi [5] = test: Antibacterial activity against Salmonella Typhi at 100 ug/disc after 24 hrs by disc diffusion method; format: functional, Salmonella enterica subsp. enterica serovar Typhi; details: Salmonella enterica, read-out: DIZ
Procedure, shortened: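 Paper disc diffusion on Mueller-Hinton agar poured 5 mm deep; 10⁵ CFU/mL suspension (0.5 McFarland) swabbed over surface. 6.25 mm filter paper discs soaked in compound in DMSO, incubated 24 h at (37 ± 1) °C; inhibition zone diameter in mm. DMSO disc as blank; ciprofloxacin 100 µg/disc as reference. Mean of three independent experiments.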

Aspergillus niger [6] = test: Antifungal activity against Aspergillus niger at 100 ug/disc after 24 hrs by disc diffusion method; format: functional; details: read-out: DIZ
Procedure, shortened: (§3)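 Paper disc diffusion on autoclaved Mueller-Hinton agar poured 5 mm deep. Agar was swab-inoculated with 10⁵ CFU/mL suspension (0.5 McFarland). Discs 6.25 mm across were soaked in compound solution in DMSO (3.12–100 µg/mL) and plates incubated 24 h at (37 ± 1) °C. Read-out was inhibition zone (mm). DMSO control disc; ciprofloxacin or ketoconazole reference, 100 µg/disc. Mean of three independent experiments.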

Shigella flexneri [7] = test: Antibacterial activity against Shigella flexneri after 24 hrs by agar streak dilution method; format: functional; procedure, shortened: as §2
Bacillus cereus [8] = test: Antibacterial activity against Bacillus cereus at 100 ug/disc after 24 hrs by disc diffusion method; format: functional; details: read-out: DIZ; procedure, shortened: as §3
Staphylococcus aureus [9] = test: Antibacterial activity against Staphylococcus aureus after 24 hrs by agar streak dilution method; format: functional; procedure, shortened: as §2
Klebsiella pneumoniae [10] = test: Antibacterial activity against Klebsiella pneumoniae at 100 ug/disc after 24 hrs by disc diffusion method; format: functional; details: read-out: DIZ; procedure, shortened: as §3
Salmonella typhi [11] = test: Antibacterial activity against Salmonella Typhi after 24 hrs by agar streak dilution method; format: functional, Salmonella enterica subsp. enterica serovar Typhi; details: Salmonella enterica
Procedure, shortened: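 Agar streak dilution: DMSO stock (100 µg/mL) graded into molten sterile nutrient agar, poured 4–5 mm deep and solidified. Plates carry serial dilutions spanning 3.12–100 µg/mL. Applied ~10⁵ CFU/mL suspension, then incubated 24 h at (37 ± 1) °C. MIC read as the lowest inhibitory concentration; each value is the mean of three independent experiments.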

Staphylococcus aureus [12] = test: Antibacterial activity against Staphylococcus aureus at 100 ug/disc after 24 hrs by disc diffusion method; format: functional; details: read-out: DIZ; procedure, shortened: as §3
Candida albicans [13] = test: Antifungal activity against Candida albicans at 100 ug/disc after 24 hrs by disc diffusion method; format: functional; details: read-out: DIZ; procedure, shortened: as §3
Aspergillus clavatus [14] = test: Antifungal activity against Aspergillus clavatus at 100 ug/disc after 24 hrs by disc diffusion method; format: functional; details: read-out: DIZ; procedure, shortened: as §3
Aspergillus fumigatus [15] = test: Antifungal activity against Aspergillus fumigatus at 100 ug/disc after 24 hrs by disc diffusion method; format: functional; details: read-out: DIZ; procedure, shortened: as §3
Shigella flexneri [16] = test: Antibacterial activity against Shigella flexneri at 100 ug/disc after 24 hrs by disc diffusion method; format: functional; details: read-out: DIZ; procedure, shortened: as §3
Aspergillus niger [17] = test: Antifungal activity against Aspergillus niger after 48 hrs by agar streak dilution method; format: functional; procedure, shortened: as §1
Proteus vulgaris [18] = test: Antibacterial activity against Proteus vulgaris at 100 ug/disc after 24 hrs by disc diffusion method; format: functional; details: read-out: DIZ; procedure, shortened: as §3
Pseudomonas aeruginosa [19] = test: Antibacterial activity against Pseudomonas aeruginosa […] after 24 hrs by agar streak dilution method; format: functional
Proteus vulgaris [20] = test: Antibacterial activity against Proteus vulgaris after 24 hrs by agar streak dilution method; format: functional; procedure, shortened: as §2
Escherichia coli [21] = test: Antibacterial activity against Escherichia coli at 100 ug/disc after 24 hrs by disc diffusion method; format: functional; details: read-out: DIZ; procedure, shortened: as §3
Pseudomonas aeruginosa [22] = test: Antibacterial activity against Pseudomonas aeruginosa at 100 ug/disc after 24 hrs by disc diffusion method; format: functional; details: read-out: DIZ; procedure, shortened: as §3
Klebsiella pneumoniae [23] = test: Antibacterial activity against Klebsiella pneumoniae […] after 24 hrs by agar streak dilution method; format: functional
Aspergillus fumigatus [24] = test: Antifungal activity against Aspergillus fumigatus after 48 hrs by agar streak dilution method; format: functional; procedure, shortened: as §1

SMILES | MIC (Candida albicans [1]) [µg/mL] | MIC (Bacillus cereus [3]) [µg/mL] | MIC (Aspergillus clavatus [4]) [µg/mL] | zone of inhibition at 100 µg/disc (Salmonella typhi [5]) [mm] | zone of inhibition at 100 µg/disc (Aspergillus niger [6]) [mm] | MIC (Shigella flexneri [7]) [µg/mL] | zone of inhibition at 100 µg/disc (Bacillus cereus [8]) [mm] | MIC (Staphylococcus aureus [9]) [µg/mL] | zone of inhibition at 100 µg/disc (Klebsiella pneumoniae [10]) [mm] | MIC (Salmonella typhi [11]) [µg/mL] | zone of inhibition at 100 µg/disc (Staphylococcus aureus [12]) [mm] | zone of inhibition at 100 µg/disc (Candida albicans [13]) [mm] | zone of inhibition at 100 µg/disc (Aspergillus clavatus [14]) [mm] | zone of inhibition at 100 µg/disc (Aspergillus fumigatus [15]) [mm] | zone of inhibition at 100 µg/disc (Shigella flexneri [16]) [mm] | MIC (Aspergillus niger [17]) [µg/mL] | zone of inhibition at 100 µg/disc (Proteus vulgaris [18]) [mm] | MIC (Pseudomonas aeruginosa [19]) [µg/mL] | MIC (Proteus vulgaris [20]) [µg/mL] | zone of inhibition at 100 µg/disc (Escherichia coli [21]) [mm] | also measured
CCN1CCN(CC2SC(c3ccc(OC)cc3)N(c3ccc(Nc4nc(Oc5cc(=O)n(C)c6ccccc56)nc(N(C)C)n4)cc3)C2=O)CC1 (stereo not drawn) | 12.5 (≈ 17.3 µM) | 6.25 (≈ 8.66 µM) | 12.5 (≈ 17.3 µM) | 26 | 25 | 6.25 (≈ 8.66 µM) | 27 | 6.25 (≈ 8.66 µM) | 25 | 6.25 (≈ 8.66 µM) | 28 | 26 | 24 | 27 | 26 | 12.5 (≈ 17.3 µM) | 21 | 12.5 (≈ 17.3 µM) | 50 (≈ 69.3 µM) | 27 | MIC (Escherichia coli [2]): 6.25 µg/mL (≈ 8.66 µM); zone of inhibition at 100 µg/disc (Pseudomonas aeruginosa [22]): 25 mm; MIC (Klebsiella pneumoniae [23]): 25 µg/mL (≈ 34.6 µM); MIC (Aspergillus fumigatus [24]): 12.5 µg/mL (≈ 17.3 µM)
CCN1CCN(CC2SC(c3ccc(Br)cc3)N(c3ccc(Nc4nc(Oc5cc(=O)n(C)c6ccccc56)nc(N(C)C)n4)cc3)C2=O)CC1 (stereo not drawn) | 100 (≈ 130 µM) | 100 (≈ 130 µM) | 100 (≈ 130 µM) | 17 | 14 | 100 (≈ 130 µM) | 18 | 100 (≈ 130 µM) | 19 | 100 (≈ 130 µM) | 15 | 12 | 16 | 14 | 15 | 100 (≈ 130 µM) | 17 | 100 (≈ 130 µM) | 100 (≈ 130 µM) | 19 | MIC (Escherichia coli [2]): 100 µg/mL (≈ 130 µM); zone of inhibition at 100 µg/disc (Pseudomonas aeruginosa [22]): 16 mm; MIC (Klebsiella pneumoniae [23]): 100 µg/mL (≈ 130 µM); MIC (Aspergillus fumigatus [24]): 100 µg/mL (≈ 130 µM)
CCN1CCN(CC2SC(c3cccc(F)c3)N(c3ccc(Nc4nc(Oc5cc(=O)n(C)c6ccccc56)nc(N(C)C)n4)cc3)C2=O)CC1 (stereo not drawn) | 25 (≈ 35.2 µM) | 6.25 (≈ 8.8 µM) | 50 (≈ 70.4 µM) | 24 | 25 | 12.5 (≈ 17.6 µM) | 23 | 12.5 (≈ 17.6 µM) | 22 | 6.25 (≈ 8.8 µM) | 20 | 25 | 24 | 24 | 25 | 12.5 (≈ 17.6 µM) | 19 | 50 (≈ 70.4 µM) | 50 (≈ 70.4 µM) | 23 | MIC (Escherichia coli [2]): 6.25 µg/mL (≈ 8.8 µM); zone of inhibition at 100 µg/disc (Pseudomonas aeruginosa [22]): 20 mm; MIC (Klebsiella pneumoniae [23]): 25 µg/mL (≈ 35.2 µM); MIC (Aspergillus fumigatus [24]): 50 µg/mL (≈ 70.4 µM)
CCN1CCN(CC2SC(c3ccc(Cl)c(Cl)c3)N(c3ccc(Nc4nc(Oc5cc(=O)n(C)c6ccccc56)nc(N(C)C)n4)cc3)C2=O)CC1 (stereo not drawn) | 25 (≈ 32.9 µM) | 12.5 (≈ 16.4 µM) | 50 (≈ 65.7 µM) | 12 | 21 | 12.5 (≈ 16.4 µM) | 17 | 25 (≈ 32.9 µM) | 19 | 50 (≈ 65.7 µM) | 15 | 23 | 19 | 16 | 22 | 25 (≈ 32.9 µM) | 19 | 25 (≈ 32.9 µM) | 25 (≈ 32.9 µM) | 17 | MIC (Escherichia coli [2]): 25 µg/mL (≈ 32.9 µM); zone of inhibition at 100 µg/disc (Pseudomonas aeruginosa [22]): 23 mm; MIC (Klebsiella pneumoniae [23]): 12.5 µg/mL (≈ 16.4 µM); MIC (Aspergillus fumigatus [24]): 50 µg/mL (≈ 65.7 µM)
CCN1CCN(CC2SC(c3ccccc3)N(c3ccc(Nc4nc(Oc5cc(=O)n(C)c6ccccc56)nc(N(C)C)n4)cc3)C2=O)CC1 (stereo not drawn) | 100 (≈ 145 µM) | 100 (≈ 145 µM) | 100 (≈ 145 µM) | 16 | 12 | 100 (≈ 145 µM) | 16 | 100 (≈ 145 µM) | < 10 | 50 (≈ 72.3 µM) | 14 | 14 | < 10 | < 10 | 12 | 100 (≈ 145 µM) | 15 | 100 (≈ 145 µM) | 100 (≈ 145 µM) | 22 | MIC (Escherichia coli [2]): 25 µg/mL (≈ 36.1 µM); zone of inhibition at 100 µg/disc (Pseudomonas aeruginosa [22]): 13 mm; MIC (Klebsiella pneumoniae [23]): 100 µg/mL (≈ 145 µM); MIC (Aspergillus fumigatus [24]): 100 µg/mL (≈ 145 µM)
CC(=O)N1CCN(c2ccc(OCC3COC(Cn4ccnc4)(c4ccc(Cl)cc4Cl)O3)cc2)CC1 (stereo not drawn) [KETOCONAZOLE] | 1 (≈ 1.88 µM) |  | 1 (≈ 1.88 µM) |  | 30 |  |  |  |  |  |  | 33 | 31 | 29 |  | ≤ 3 |  |  |  |  | MIC (Aspergillus fumigatus [24]): 1 µg/mL (≈ 1.88 µM)
O=C(O)c1cn(C2CC2)c2cc(N3CCNCC3)c(F)cc2c1=O [CIPROFLOXACIN] |  | 1 (≈ 3.02 µM) |  | 30 |  | ≤ 3 | 31 | 1 (≈ 3.02 µM) | 33 | 1 (≈ 3.02 µM) | 30 |  |  |  | 32 |  | 31 | 1 (≈ 3.02 µM) | 1 (≈ 3.02 µM) | 32 | zone of inhibition at 100 µg/disc (Pseudomonas aeruginosa [22]): 33 mm; MIC (Klebsiella pneumoniae [23]): 1 µg/mL (≈ 3.02 µM)
